The structures appear in SMILES notation.

One test deals with LR. Nature of the test: (§1) Antiproliferative activity against human LR cells incubated for 72 hrs by Celltiter-Glo assay. The test is classed as functional, cell-based. Put shortly: (§2)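 Cells treated with 0, 0.01, 0.03, 0.1, 0.3 and 1 μM of compound for 72 h. Viability read by CellTiter-Glo luminescence. IC50 taken from the dose–response curves. LR cells are LDK378-resistant. A549 and H460 carry co-occurring KRAS and KEAP1 mutations, and H358 carries a KRAS mutation only.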
(Cellular ATP, detected with luciferase, serves as a proxy for viable cell number.)

Test [1] in a line: as §1. The test is classed as functional, cell-based. In outline: as §2
The test system of a further test is NCI-H460. As to the kind of experiment: Antiproliferative activity against human NCI-H460 cells incubated for 72 hrs by Celltiter-Glo assay. The settings on record: NCI-H460, 72 h. The test is classed as functional, cell-based. In outline: as §2
The test system of the next test is A549. Nature of the test: Antiproliferative activity against human A549 cells incubated for 72 hrs by Celltiter-Glo assay. Type of test: functional, cell-based. The note with it: A549, 72 h. Put shortly: as §2
The test system of the next test is NCI-H358. As to the kind of experiment: Antiproliferative activity against human NCI-H358 cells incubated for 72 hrs by Celltiter-Glo assay. The test is classed as functional, cell-based. The note with it: NCI-H358, 72 h. In outline: as §2
Test [2] deals with T1, Glutaminase kidney isoform, mitochondrial (Homo sapiens, UniProt O94925).
T1 sequence (O94925 whole entry): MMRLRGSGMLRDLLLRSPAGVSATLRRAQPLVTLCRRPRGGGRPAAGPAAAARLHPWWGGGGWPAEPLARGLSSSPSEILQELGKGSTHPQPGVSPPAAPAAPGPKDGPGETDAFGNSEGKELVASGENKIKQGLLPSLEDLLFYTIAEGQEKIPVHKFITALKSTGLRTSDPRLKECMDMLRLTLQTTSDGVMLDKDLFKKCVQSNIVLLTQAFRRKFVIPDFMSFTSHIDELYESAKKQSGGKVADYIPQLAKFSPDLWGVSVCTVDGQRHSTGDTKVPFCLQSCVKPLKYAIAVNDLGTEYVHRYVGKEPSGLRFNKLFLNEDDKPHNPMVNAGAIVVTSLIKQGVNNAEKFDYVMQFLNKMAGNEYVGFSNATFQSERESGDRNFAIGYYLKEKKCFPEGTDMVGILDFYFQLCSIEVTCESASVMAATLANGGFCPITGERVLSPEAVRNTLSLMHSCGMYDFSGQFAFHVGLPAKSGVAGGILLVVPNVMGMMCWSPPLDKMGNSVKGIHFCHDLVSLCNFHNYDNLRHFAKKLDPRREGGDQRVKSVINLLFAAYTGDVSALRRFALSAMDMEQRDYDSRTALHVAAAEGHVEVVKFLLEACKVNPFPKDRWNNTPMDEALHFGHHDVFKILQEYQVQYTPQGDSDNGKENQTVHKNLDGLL
Nature of the test: Inhibition of GLS1 (unknown origin).

Take `O=C(Cc1cccc(OC(F)(F)F)c1)Nc1ccc(CCCCc2nnc(NC(=O)Cc3ccccn3)s2)nn1`: in the test on LR, the Activity entry was “Dose-Dependent Effect”. In addition, the IC50 (commonly the concentration needed to halve the response being measured) in test [1] is < 100 nM; in the test on NCI-H460, 36 nM; with A549 it was 26 nM; in the test on NCI-H358, > 1000 nM.
`O=C1Cc2cccc(c2)OCCOc2cccc(c2)CC(=O)NC2=NN=C(CCCCC3=NN=C(N1)S3)S2` registered an IC50 in test [2] of 980 nM. That is a sub-micromolar value.
The compound `O=C1Cc2cccc(c2)OCCOCCOc2cccc(c2)CC(=O)NC2=NN=C(CCCCCC3=NN=C(N1)S3)S2` returned an IC50 in test [2] of 10000 nM.
Take `O=C1Cc2cccc(c2)OCCCCCCCOc2cccc(c2)CC(=O)Nc2nnc(s2)CCCCc2ccc(nn2)N1`: 3000 nM corresponded to half-maximal inhibition in test [2] (IC50). This IC50 is about 3.3-fold lower than that of the compound before.
As to `O=C1Cc2cccc(c2)OCCOCCOc2cccc(c2)CC(=O)NC2=NN=C(CCCC3=NN=C(N1)S3)S2`, 4000 nM corresponded to half-maximal inhibition in test [2] (IC50).
Take `O=C1Cc2cccc(c2)OCCOCCOc2cccc(c2)CC(=O)NC2=NN=C(CCCCC3=NN=C(N1)S3)S2`: half-maximal inhibition in test [2] (IC50) required 2000 nM.
In the case of `O=C1Cc2cccc(c2)OCCCOCCCOc2cccc(c2)CC(=O)Nc2ccc(nn2)CCCCc2ccc(nn2)N1`, the Activity result in the test on LR is “Dose-Dependent Effect”. Moreover, the IC50 in test [1] was < 100 nM; in test [2] it was 310 nM; in the test on NCI-H460 it was 88 nM; in the test with A549, 95 nM; in the test on NCI-H358, > 1000 nM.
Consider `O=C1Cc2ccc(cc2)OCCOCCOCCOc2cccc(c2)CC(=O)Nc2nnc(s2)CCCCc2nnc(s2)N1`, for which, in test [2], the IC50 came to 3000 nM.
For the compound `O=C1Cc2cccc(c2)OCCOCCOCCOCCOc2cccc(c2)CC(=O)NC2=NN=C(CCCCC3=NN=C(N1)S3)S2`, in test [2], the IC50 worked out at 4000 nM. This IC50 and that of the compound before are within 1.5-fold of each other.
In the case of `O=C1Cc2cccc(c2)OCCOc2cccc(c2)CC(=O)Nc2ccc(nn2)CCCCc2ccc(nn2)N1`, the Activity entry with LR was “Dose-Dependent Effect”. The same compound gave an IC50 in test [2] of 180 nM.
In turn, `O=C1Cc2cccc(c2)OCCCCCOc2cccc(c2)CC(=O)Nc2nnc(s2)CCCCc2ccc(nn2)N1` displayed an IC50 in test [2] of 1000 nM.
In test [2], `O=C1Cc2cccc(c2)OCCCOCCCOc2cccc(c2)CC(=O)Nc2nnc(s2)CCCCc2ccc(nn2)N1` came in with an IC50 of 800 nM.
For the compound `O=C1Cc2cccc(c2)OCCOCCOc2cccc(c2)CC(=O)Nc2ccc(nn2)CCCCc2ccc(nn2)N1`, the Activity result in the test with LR is “Dose-Dependent Effect”. The IC50 in test [2] came out at 430 nM.
With `O=C1Cc2cccc(c2)OCCOCCOc2cccc(c2)CC(=O)Nc2nnc(s2)CCCCc2ccc(nn2)N1`, in the test with LR, the Activity entry is “Dose-Dependent Effect”. The compound further had an IC50 in test [2] of 400 nM.
